In the library only some 4.1% were active in any assay of this set; here they are far more common.
Redox H2O2 prof: compounds producing H2O2 with reducing agent – biochemical, NIH compound library profiling, artefact control for MLSCN library redox annotation, primary screen. actives 0.03% (n = 200,000). activation, % at 10 µM. DTT-dependent redox cycling H2O2, phenol red/HRP absorbance; 100% = 100 µM peroxide control, 0% = buffer;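 active means activation of at least 50% relative to the plate's high and low controls in the primary single-dose screen; inactive means activation below 50%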;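 further: compound incubated with DTT at 0.8 mM final as the reducing agent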
Autophagy mod: autophagy modulators in MEF cells, primary screen, imaging, high-content, MEF GFP-LC3; MEF GFP-LC3 puncta imaging; test concentration mostly 10 µM; calls only at 10 µM (by protocol); actives 0.98% (n = 190,000); AID 463193, 2010;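 active means percentage of spot-positive cells more than 3 SD above its plate mean, without a fluorescence outlier flag or 80% toxicity; inconclusive means no clear call, values can overlap the other calls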;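 further: spot-positive cell cutoff set from DMSO-treated cells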
Cl transport mod: KCC2 cotransporter modulators, thallium flux, primary screen, cell-based, HEK293 KCC2, FluoZin-2 fluorescence, MLSMR. Solute carrier family 12 member 5 (Homo sapiens), Q9H2X9. actives 2.2% (n = 190,000). B-score of Tl+ flux slope (higher = more flux/activation; lower = inhibition) at 10 µM. KCC2 cells, thallium flux FluoZin-2 fluorescence;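 active means thallium flux slope and its plate-corrected score both differing from the plate sample mean at a set confidence after two filtering rounds, in either direction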;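 further: slope of fluorescence scaled to starting intensity during 10 to 20 s after thallium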
Dynein transport: inhibitors of GR-EGFP nuclear translocation, primary screen, dynein cargo transport inhibitor project, imaging, high-content, 3617.4 mouse cells | test concentration mostly 20 µM; stimulated with dexamethasone, 1 µM; stronger effect = lower value | z-score, hits read low | actives 0.47% (n = 220,000);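 active means plate z-score of nuclear minus cytoplasmic receptor signal below a set negative limit, without overly bright fluorescence or cell loss, cut at about -3.5 in these data, passing the limit was not always enough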;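 further: z-score of nuclear minus cytoplasmic ring GR-EGFP intensity difference per well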
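Buffer or medium: Induction medium lacking tetracycline, stripped serum | Also added: Dexamethasone agonist, 1.0 µM final, for 30 min | Timing: 48 h induction, 1 h compound, 30 min dex at 37 °C | Detection: Formaldehyde fixation, Hoechst nuclear stain, 10x automated fluorescence imaging | Measure: Nuclear versus cytoplasmic GR-EGFP signal, averaged per well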
ROMK mod: ROMK potassium channel modulators, primary screen, cell-based, thallium flux, MLSMR library; actives 2% (n = 130,000); B-score at 10 µM; ATP-sensitive inward rectifier potassium channel 1 (Homo sapiens), P48048; Tet-inducible ROMK, thallium flux fluorescence; actives lie on both sides;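 active means signal ratio slope over the read window, or its plate-corrected B-score, at least 3 SD from the plate mean, either direction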;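 further: B-score of the F/F0 ratio slope over 7 to 12 s after thallium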
ROMK hit retest: ROMK channel modulator hit retest, confirmation, cell-based, thallium flux, duplicate, resupplied hits; shares compounds with ROMK mod; actives 54% (n = 3,000); normalized thallium flux (F/F0 slope) at 10 µM; fluorescence ratio; stronger effect = lower value; AID 1917, 2009;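 active means Flux at 10 µM at least 3 SD below or above vehicle control mean in one or both replicates; inconclusive means no clear call, values can overlap the other calls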
* hit, by the source's call; i = inactive; ? = inconclusive; . = no result shown.

SMILES	Redox H2O2 prof	Autophagy mod	Cl transport mod	Dynein transport	ROMK mod	ROMK hit retest
COc1ccc(C(=O)/C(C#N)=N/Nc2ccccc2[N+](=O)[O-])cc1	0	i	-0.31	-0.31	3.8*	0.074
CCN(CC)CCCNC(=S)N(Cc1cccs1)Cc1cc2cc3c(cc2[nH]c1=O)OCCO3	0	i	1.6	-0.58	-11*	0.055*
C(#Cc1ccccc1)C[N+]1(CC#Cc2cccc3ccccc23)CCOCC1	-1	i	0.11	1.2	-2.4*	0.068*
COC(=O)C1=C(C)N=C2SC(C#N)=C(N)N2C1c1ccc(OC)cc1 (stereo unspecified)	-4	i	-0.061	-0.19	0.0042	.
Cc1cccc(OCCn2c(=O)oc3ccc(C)cc32)c1	-1	i	0.16	0.58	-2.3	.
Cc1cc(C)cc(OCc2ccc(C(=O)N3N=C(C(F)F)CC3(O)C(F)F)o2)c1 (stereo unspecified)	0	i	-0.47	-0.5	3*	0.08
O=C(NCC1CCCO1)c1nc2c(nnn2Cc2ccc(F)cc2)c(=O)[nH]1 (stereo unspecified)	0	i	-2.2	-1.1	.	.
COC(=O)c1[nH]c2ccc(Cl)cc2c1NC(=O)C1CC1	-1	i	.	-0.38	.	0.077
COC(=O)C(=Cc1ccc(OCc2ccc([N+](=O)[O-])cc2)c(OC)c1)C(=O)OC	3	i	0.94	-0.6	.	.
O=C(NNC(=O)C12CC3CC(CC(C3)C1)C2)[C@@H]1C[C@H]1c1ccccc1	0	i	0.26	-0.68	0.27	.
S=C(NCCc1ccccc1)N1CCN(C23CC4CC(CC(C4)C2)C3)CC1	0	i	-0.13	1.9	-7.9*	?
Cc1ccc(CC(=O)NCc2ccc(F)cc2)cc1	0	i	-0.036	-0.16	4.4*	0.094
O=C(NCc1ccccc1)c1ccc(=O)[nH]n1	0	i	2.2	0.046	0.55	0.077
CCN(C#N)c1nc(NC(C)C)nc(NC(C)(C)C)n1	0	i	-0.17	-0.057	-7.8*	0.077
COc1ccccc1NC(=O)c1c(N=Cc2ccccc2O)cnn1C	0	i	-0.73	-0.16	1.1	.
CCOC(=O)c1c(C)[nH]c(C(=O)COC(=O)c2ccc(O)cc2O)c1C	.	.	2.3	-0.0086	.	0.078
CSc1nnc(C)c(/C=C/NOCc2ccc(Cl)cc2)n1	0	i	-0.34	0.43	-0.28	.
COC(=O)C1CSC(c2ccc(Cl)cc2)N1C(=O)c1ccccc1 (stereo unspecified)	0	i	-0.38	0.75	-0.55	.
COc1ccc(OCC(=O)Nc2ccccc2C(=O)N2CCOCC2)cc1	0	i	0.14	-0.61	3*	0.08
Cc1nnc(SC2CC(=O)N(c3ccccc3)C2=O)s1 (stereo unspecified)	0	i	-1.1	-1.2	.	.
COc1cc(CN2CCCC(C(=O)c3ccccc3SC)C2)cc(OC)c1 (stereo unspecified)	-1	i	.	0.1	-1.2	.
O=C(NC1CCN(Cc2ccccc2)CC1)c1ccc(N2CC3CC(C2)c2cccc(=O)n2C3)c([N+](=O)[O-])c1 (stereo unspecified)	0	i	0.053	-0.58	-0.11	.
Cc1csc(NC(=O)CN2C(=O)c3ccccc3C2=O)c1C(N)=O	.	.	-0.082	0.11	0.025	.
NC1=NC[C@H](CC2CCCCC2)N1CCc1cc(C(F)(F)F)cc(C(F)(F)F)c1	.	.	-0.025	-5.5	.	0.05*
CC(=O)c1ccc(N(C(=O)CS(=O)CC(=O)Nc2ccc(F)cc2)C(C(=O)NC2CCCCC2)c2cccs2)cc1 (stereo unspecified)	0	i	-0.8	-0.25	-3.3*	0.072
COc1ccc(C(CC(=O)c2ccc(C)cc2)C(C#N)C#N)cc1OC (stereo unspecified)	1	i	-0.24	-1.6	-0.95	.

Compound activity: PubChem BioAssay, several laboratories
